# Like-named read-outs stand apart in the source and are kept apart here. Marks after values point to notes of the source that are not given here.
# Experiments:
# [1] = format: in vivo; settings: male, Sprague-Dawley, rat, iv, 100 mg/kg
# Procedure, shortened: (§1)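 Male Sprague-Dawley rats (200 ± 50 g) were fasted 12 h and anaesthetised with urethane 1 g/kg i.p. A blood probe (1.2 cm) sat in the jugular vein and a brain probe (0.7 cm) in the striatum (+0.2 AP, +3.0 ML, −7.5 DV from bregma). Both were perfused with ACD at 2.0 µL/min. Test compound 100 mg/kg i.v. via femoral vein. Dialysates collected every 20 min for 6 h; UHPLC-MS/MS (MRM); noncompartmental parameters; AUC ratios; n = 6.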
# [2] = format: in vivo; settings: rat
# Procedure, shortened: as §1
# [3] = prodrug molnupiravir, metabolized to NHC in vivo; cited from earlier work
# [4] = Pharmacokinetics of molnupiravir and NHC in rat blood and brain; format: in vivo; settings: for concentration at 140 min: intravenous
# Procedure, shortened: as §1
# [5] = brain (striatum microdialysate)
# [6] = male, Sprague-Dawley, blood (microdialysate), iv, 100 mg/kg
# [7] = male, Sprague-Dawley, blood dialysate, iv, 100 mg/kg
# [8] = male, Sprague-Dawley, brain (striatum microdialysate), iv, 100 mg/kg
# [9] = male, Sprague-Dawley, brain (striatum) dialysate, iv, 100 mg/kg
# [10] = male, Sprague-Dawley, rat, blood (microdialysate), iv, 100 mg/kg
# [11] = male, Sprague-Dawley, rat, brain (striatum microdialysate), iv, 100 mg/kg
compound,measurement,setting,value
"CC(C)C(=O)OC[C@H]1O[C@@H](n2ccc(NO)nc2=O)[C@H](O)[C@@H]1O [Molnupiravir, molnupiravir]",AUC,[1]; blood (microdialysate),77400 ng·h/mL
same,Cmax,[1]; blood (microdialysate),185000 ± 18700 ng/mL
same,MRT,[1]; blood (microdialysate),29 min
same,clearance,[1]; blood (microdialysate),21.7 ± 0.66 mL/min/kg
same,half-life,[1]; blood (microdialysate),35 ± 10 min
same,AUC,[1]; [5],755 ng·h/mL
same,MRT,[1]; [5],53 min
same,Tmax,[1]; [5],40 min
same,half-life,[1]; [5],68 ± 22 min
same,Cmax,[1]; brain (striatum) dialysate,500 ± 90 ng/mL
same,MRT,[2]; [6],77 min
same,clearance,[2]; [6],16 ± 1.28 mL/min/kg
same,AUC,[2]; [7],110000 ng·h/mL
same,Cmax,[2]; [7],199000 ± 17000 ng/mL
same,half-life,[2]; [7],132 ± 32 min
same,MRT,[2]; [8],238 min
same,Tmax,[2]; [8],40 min
same,AUC,[2]; [9],1790 ng·h/mL
same,Cmax,[2]; [9],790 ± 220 ng/mL
same,half-life,[2]; [9],148 ± 34 min
same,AUCbrain/AUCblood (blood-to-brain transfer ratio),[2]; molnupiravir 100 mg/kg i.v. + BNPP 50 mg/kg i.v.,0.02 ± 0.004^a
same,bioavailability,[3],more than 90%
same,AUC,[4]; [10],57200 ng·h/mL
same,Cmax,[4]; [10],192000 ± 24100 ng/mL
same,clearance,[4]; [10],32.1 ± 4.45 mL/min/kg
same,half-life,[4]; [10],9 ± 2 min
same,concentration at 140 min,"[4]; male, Sprague-Dawley, rat, blood dialysate, 100 mg/kg",49.2 ng/mL
same,MRT,"[4]; male, Sprague-Dawley, rat, blood dialysate, iv, 100 mg/kg",18 min
same,AUC,[4]; [11],318 ng·h/mL
same,Cmax,[4]; [11],390 ± 100 ng/mL
same,half-life,[4]; [11],10 ± 1 min
same,concentration at 140 min,"[4]; male, Sprague-Dawley, rat, brain (striatum) dialysate, 100 mg/kg",103 ng/mL
same,MRT,"[4]; male, Sprague-Dawley, rat, brain (striatum) dialysate, iv, 100 mg/kg",35 min
same,Tmax,"[4]; male, Sprague-Dawley, rat, brain (striatum) dialysate, iv, 100 mg/kg, Tmax, rat brain, molnupiravir 100 mg/kg i.v. alone",40 min
same,time of biotransformation of molnupiravir to NHC,"[4]; rat blood, molnupiravir 100 mg/kg i.v.",≤ 20 min
same,AUCbrain/AUCblood (blood-to-brain transfer ratio),"[4]; rat, molnupiravir 100 mg/kg i.v. alone",0.005 ± 0.001^b
